inhibition, Ratio IC50 and IC50 data for three molecules are collected here from ChEMBL document CHEMBL1144856, “Design, synthesis, and biological evaluation of 1-(4-sulfamylphenyl)-3-trifluoromethyl-5-indolyl pyrazolines as cyclooxygenase-2 (COX-2) and lipoxygenase (LOX) inhibitors” (Bioorg Med Chem, 2008).

The target of assay [1] is T1, Polyunsaturated fatty acid lipoxygenase ALOX15 (Oryctolagus cuniculus) (UniProt P12530).
T1 sequence (whole entry): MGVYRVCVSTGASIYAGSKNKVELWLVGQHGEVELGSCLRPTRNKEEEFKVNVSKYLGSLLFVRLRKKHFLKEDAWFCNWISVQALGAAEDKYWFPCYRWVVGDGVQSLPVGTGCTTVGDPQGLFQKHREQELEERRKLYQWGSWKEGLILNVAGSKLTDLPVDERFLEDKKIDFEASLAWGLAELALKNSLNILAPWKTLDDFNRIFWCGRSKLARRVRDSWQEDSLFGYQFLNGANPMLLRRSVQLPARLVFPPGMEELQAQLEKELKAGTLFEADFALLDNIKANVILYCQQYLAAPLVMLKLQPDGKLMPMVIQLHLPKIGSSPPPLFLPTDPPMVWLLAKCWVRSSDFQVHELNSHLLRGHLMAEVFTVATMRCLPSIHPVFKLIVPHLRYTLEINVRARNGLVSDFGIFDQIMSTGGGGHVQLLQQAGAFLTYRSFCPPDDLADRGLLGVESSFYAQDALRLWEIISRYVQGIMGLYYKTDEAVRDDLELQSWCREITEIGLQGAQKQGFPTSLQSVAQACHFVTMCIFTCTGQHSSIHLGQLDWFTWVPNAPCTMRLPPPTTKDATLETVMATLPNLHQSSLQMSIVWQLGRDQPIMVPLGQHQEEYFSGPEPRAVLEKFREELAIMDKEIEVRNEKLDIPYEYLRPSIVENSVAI
Put plainly: Inhibition of LOX15 from rabbit reticulocytes at 10 uM by enzyme immuno assay. The essentials:
(§1)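 Run by a contract lab. Enzyme sources: human PBML cells (LOX-5), human platelets (LOX-12), rabbit reticulocytes (LOX-15). Substrates: endogenous arachidonic acid (LOX-5), added arachidonic acid (LOX-12), linoleic acid (LOX-15). Inhibition read as LTB4 (LOX-5), 12-HETE (LOX-12) or 15-HETE (LOX-15), quantified by EIA and spectrophotometrically.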

For assay [2], the target named is T2, Polyunsaturated fatty acid lipoxygenase ALOX12 (Homo sapiens) (UniProt P18054).
T2 sequence (whole entry): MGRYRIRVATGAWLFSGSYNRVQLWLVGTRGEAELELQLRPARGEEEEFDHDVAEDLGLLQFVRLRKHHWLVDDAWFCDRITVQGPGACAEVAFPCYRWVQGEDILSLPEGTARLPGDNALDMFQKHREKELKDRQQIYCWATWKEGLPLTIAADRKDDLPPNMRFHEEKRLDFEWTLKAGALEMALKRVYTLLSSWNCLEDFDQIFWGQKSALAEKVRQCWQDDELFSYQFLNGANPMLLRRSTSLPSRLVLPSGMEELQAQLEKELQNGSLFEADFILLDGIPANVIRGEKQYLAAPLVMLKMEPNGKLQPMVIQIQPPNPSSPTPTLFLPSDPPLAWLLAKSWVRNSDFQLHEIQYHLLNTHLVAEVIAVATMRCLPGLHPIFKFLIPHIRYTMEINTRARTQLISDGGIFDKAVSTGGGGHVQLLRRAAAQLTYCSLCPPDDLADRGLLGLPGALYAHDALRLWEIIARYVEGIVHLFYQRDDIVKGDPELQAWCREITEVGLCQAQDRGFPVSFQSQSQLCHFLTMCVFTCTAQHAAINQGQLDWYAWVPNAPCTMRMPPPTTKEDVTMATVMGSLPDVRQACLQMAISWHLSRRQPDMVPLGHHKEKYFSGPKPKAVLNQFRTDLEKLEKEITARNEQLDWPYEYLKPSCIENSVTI
Put plainly: Inhibition of LOX12 from human platelets at 10 uM by enzyme immuno assay. The essentials: as §1

For assay [3], the species on record is Ovis aries. Briefly: Selectivity ratio of IC50 for ovine COX1 to IC50 for ovine COX2. The essentials:
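Purified hematin-reconstituted ovine COX-1 and COX-2 (six units each) in Tris–HCl 0.1 M pH 8.0, 5 mM EDTA, 2 mM phenol. Enzymes were preincubated 1 h at room temperature with inhibitor in DMSO, then given arachidonic acid for 2 min at 37 °C. PGF2α from SnCl2 reduction of PGH2 was read by EIA. IC50s are means of duplicates; ratio is COX-1 IC50/COX-2 IC50.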

Assay [4] addresses T3, Polyunsaturated fatty acid 5-lipoxygenase (Homo sapiens) (UniProt P09917).
T3 sequence (whole entry): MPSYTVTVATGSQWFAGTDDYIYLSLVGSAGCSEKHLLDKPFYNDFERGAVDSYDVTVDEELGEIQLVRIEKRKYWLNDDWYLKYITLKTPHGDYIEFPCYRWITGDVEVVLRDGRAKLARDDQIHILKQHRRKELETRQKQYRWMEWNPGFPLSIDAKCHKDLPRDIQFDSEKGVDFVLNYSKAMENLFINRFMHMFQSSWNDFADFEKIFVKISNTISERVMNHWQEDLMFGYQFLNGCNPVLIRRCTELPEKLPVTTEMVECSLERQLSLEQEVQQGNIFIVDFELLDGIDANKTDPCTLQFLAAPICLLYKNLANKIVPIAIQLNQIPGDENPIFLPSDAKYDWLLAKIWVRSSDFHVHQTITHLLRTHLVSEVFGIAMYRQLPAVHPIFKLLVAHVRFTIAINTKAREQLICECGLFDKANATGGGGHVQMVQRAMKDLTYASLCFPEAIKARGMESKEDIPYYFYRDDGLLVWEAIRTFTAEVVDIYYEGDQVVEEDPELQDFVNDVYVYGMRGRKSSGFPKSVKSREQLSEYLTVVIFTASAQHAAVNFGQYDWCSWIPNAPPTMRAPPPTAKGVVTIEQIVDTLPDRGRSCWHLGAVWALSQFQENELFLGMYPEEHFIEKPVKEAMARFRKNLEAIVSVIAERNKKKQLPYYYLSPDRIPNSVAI
Put plainly: Inhibition of LOX5 from human PBML cells at 10 uM by enzyme immuno assay. Type of assay: cell-based. In outline:
as §1

Assay [5] concerns the target T4, Prostaglandin G/H synthase 1 (Ovis aries, UniProt P05979).
T4 sequence (P05979 whole entry): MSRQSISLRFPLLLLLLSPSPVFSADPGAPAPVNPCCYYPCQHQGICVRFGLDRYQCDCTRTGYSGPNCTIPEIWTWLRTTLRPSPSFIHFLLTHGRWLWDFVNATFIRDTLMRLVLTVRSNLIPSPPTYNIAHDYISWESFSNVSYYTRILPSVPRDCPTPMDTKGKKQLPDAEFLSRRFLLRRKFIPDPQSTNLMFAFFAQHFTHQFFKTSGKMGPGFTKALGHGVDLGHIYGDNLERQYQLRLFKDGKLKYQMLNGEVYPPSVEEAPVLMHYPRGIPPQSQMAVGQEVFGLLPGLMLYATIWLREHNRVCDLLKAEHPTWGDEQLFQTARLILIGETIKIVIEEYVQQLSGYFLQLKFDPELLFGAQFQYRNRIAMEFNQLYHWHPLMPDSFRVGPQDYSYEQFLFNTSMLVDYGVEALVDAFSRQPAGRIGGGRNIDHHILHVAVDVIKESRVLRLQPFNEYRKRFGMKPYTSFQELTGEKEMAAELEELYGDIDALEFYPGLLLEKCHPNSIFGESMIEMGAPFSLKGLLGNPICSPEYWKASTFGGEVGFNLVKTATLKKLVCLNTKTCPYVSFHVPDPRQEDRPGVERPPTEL
Briefly: Inhibition of ovine COX1 by enzyme immuno assay. The essentials:
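Hematin-reconstituted purified ovine COX-1 (six units) in 0.1 M Tris-HCl pH 8.0 with 5 mM EDTA and 2 mM phenol. Pre-incubated 1 h at room temperature with inhibitor in DMSO, then arachidonic acid added for 2 min at 37 °C. PGH2 was reduced with stannous chloride and PGF2α measured by EIA. Run in duplicate; IC50 is the mean of the duplicates.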

Take `NS(=O)(=O)c1ccc(N2N=C(C(F)(F)F)CC2c2c[nH]c3cc(Cl)ccc23)cc1` (stereo not drawn): the inhibition in assay [1] is 36%; in assay [2], -2%; in assay [4] it was 51%. The Ratio IC50 in assay [3] is 0. Moreover, the IC50 in assay [5] is > 100 µM.
Turning to `NS(=O)(=O)c1ccc(N2N=C(C(F)(F)F)CC2c2c[nH]c3ccccc23)cc1` (stereo in doubt; 5a), the inhibition in assay [1] is 31%; in assay [2], 5%; in assay [4], 41%. In assay [3], the Ratio IC50 was > 72.
In the same order, the values of `NS(=O)(=O)c1ccc(N2N=C(C(F)(F)F)CC2c2c[nH]c3c(Cl)cccc23)cc1` (stereo in doubt; 5f) are 36%, 3%, 94% and > 26.
